# Experimental data collected from several papers.
# Lines come from different studies, so protocols differ.
# PTGS2: Prostaglandin G/H synthase 2 (PTGS2, Homo sapiens, UniProt P35354)
# BRDT BD1: Bromodomain testis-specific protein, BD1 (BRDT, Homo sapiens, UniProt Q58F21)
# DYRK3: Dual specificity tyrosine-phosphorylation-regulated kinase 3 (DYRK3, Homo sapiens, UniProt O43781)
Structure (SMILES),target,observed,action,technique,concentration,quantity,value
Cc1cnc(Nc2ccc(OCCN3CCCC3)cc2)nc1Nc1cccc(S(=O)(=O)NC(C)(C)C)c1,"CREB-binding protein (CREBBP, Homo sapiens, UniProt Q92793)",thermal stability,,DSF,10 µM,ΔTm,2.06 °C
O=C(O)c1ccc(O)cc1,PTGS2,enzyme activity,inhibitor,,15.63 µg/mL,inhibition,100%
Cc1cc2c(cc1N1C(=O)c3cccc4c(Cl)ccc(c34)C1=O)n(C)c(=O)n2C,BRDT BD1,thermal stability,,DSF,10 µM,ΔTm,-1 °C
NS(=O)(=O)c1ccc(Nc2nc(-c3ccc(F)cc3)c3ccccc3n2)cc1,BRDT BD1,binding,,competition with immobilised ligand,1 µM,remaining binding,6%
O=C(O)c1ccc2c(c1)nc(Nc1cccc(F)c1)c1ccncc12,DYRK3,enzyme activity,inhibitor,radiometric,1 µM,remaining activity,0%
Oc1ccc(-c2nc(-c3ccncc3)c(-c3ccc(F)cc3)[nH]2)cc1,"Transcription intermediary factor 1-beta (TRIM28, Homo sapiens, UniProt Q13263)",thermal stability,,DSF,10 µM,ΔTm,-0.03 °C
O=c1cc(-c2ccc(O)cc2)oc2cc(O)cc(O)c12,PTGS2,enzyme activity,inhibitor,,0.98 µg/mL,inhibition,28.2%
O=C(O)c1ccc2c(c1)nc(Nc1cccc(F)c1)c1ncncc12,"Homeodomain-interacting protein kinase 2 (HIPK2, Homo sapiens, UniProt Q9H2X6)",enzyme activity,inhibitor,radiometric,1 µM,remaining activity,-1%
COc1ccc(-c2cc(=O)c3c(O)cc(O[C@@H]4O[C@H](CO)[C@@H](O)[C@H](O)[C@H]4O)cc3o2)cc1O,PTGS2,enzyme activity,inhibitor,,3.9 µg/mL,inhibition,100%
O=C(O)c1ccc2c(c1)nc(NCCc1ccccc1)c1ccncc12,DYRK3,enzyme activity,inhibitor,radiometric,1 µM,remaining activity,3%
